Source: ChEMBL document CHEMBL1177643, “Synthesis, DNA-binding ability and anticancer activity of benzothiazole/benzoxazole-pyrrolo[2,1-c][1,4]benzodiazepine conjugates” (Bioorg Med Chem, 2010)

Tests used:
[1] = tested on: Calf thymus DNA; assay: Binding affinity to calf thymus duplex-form DNA assessed as cleavage of pBR322 after 16 hrs by restriction endonuclease digestion assay in presence of BamHI; assay type: nucleic-acid assay; details: Bos taurus
Summary of the method: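 pBR322 DNA (500 ng) preincubated with compound (5–30 μM) 16 h at 37 °C, then digested with BamHI (20 U) 1 h at 37 °C. Products run on 1% agarose in Tris–acetate EDTA, 80 V, 2 h. Read-out was ethidium bromide staining under UV, with an undigested and a fully digested control.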

[2] = tested on: A-375; assay: Cell cycle arrest in human A375 cells assessed as accumulation at G0 phase at 2 uM after 24 hrs using propidium iodide staining by flow cytometry; assay type: functional
Summary of the method: (§1)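 A375 cells (5×10^5) grown 24 h, then exposed to compound 24 h (DMSO control). Trypsin–EDTA harvest, fixed in ice-cold 70% ethanol at 4 °C 30 min, RNase A 37 °C 30 min, propidium iodide staining. DNA content measured by flow cytometry on 20,000 events, gated as sub-G1/G0, G1, S and G2/M.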

[3] = tested on: A-375; assay: Cell cycle arrest in human A375 cells assessed as accumulation at G1 phase at 2 uM after 24 hrs using propidium iodide staining by flow cytometry; assay type: functional; summary of the method: as §1
[4] = tested on: A-375; assay: Cell cycle arrest in human A375 cells assessed as accumulation at S phase at 2 uM after 24 hrs using propidium iodide staining by flow cytometry; assay type: functional; summary of the method: as §1
[5] = tested on: A-375; assay: Cell cycle arrest in human A375 cells assessed as accumulation at G2/M phase at 2 uM after 24 hrs using propidium iodide staining by flow cytometry; assay type: functional; summary of the method: as §1
[6] = tested on: A-375; assay: Cell cycle arrest in human A375 cells assessed as accumulation at G0/G1 phase at 2 uM after 24 hrs using propidium iodide staining by flow cytometry; assay type: functional; summary of the method: as §1
[7] = tested on: A-375; assay: Cell cycle arrest in human A375 cells assessed as accumulation at G0 phase at 0.5 uM after 24 hrs using propidium iodide staining by flow cytometry; assay type: functional; summary of the method: as §1
[8] = tested on: A-375; assay: Cell cycle arrest in human A375 cells assessed as accumulation at G1 phase at 0.5 uM after 24 hrs using propidium iodide staining by flow cytometry; assay type: functional; summary of the method: as §1
[9] = tested on: A-375; assay: Cell cycle arrest in human A375 cells assessed as accumulation at S phase at 0.5 uM after 24 hrs using propidium iodide staining by flow cytometry; assay type: functional; summary of the method: as §1
[10] = tested on: A-375; assay: Cell cycle arrest in human A375 cells assessed as accumulation at G2/M phase at 0.5 uM after 24 hrs using propidium iodide staining by flow cytometry; assay type: functional; summary of the method: as §1
[11] = tested on: A-375; assay: Cell cycle arrest in human A375 cells assessed as accumulation at G0/G1 phase at 0.5 uM after 24 hrs using propidium iodide staining by flow cytometry; assay type: functional; summary of the method: as §1
[12] = tested on: A-375; assay: Cell cycle arrest in human A375 cells assessed as accumulation at G0 phase at 1 uM after 24 hrs using propidium iodide staining by flow cytometry; assay type: functional; summary of the method: as §1
[13] = tested on: A-375; assay: Cell cycle arrest in human A375 cells assessed as accumulation at G1 phase at 1 uM after 24 hrs using propidium iodide staining by flow cytometry; assay type: functional; summary of the method: as §1
[14] = tested on: A-375; assay: Cell cycle arrest in human A375 cells assessed as accumulation at S phase at 1 uM after 24 hrs using propidium iodide staining by flow cytometry; assay type: functional; summary of the method: as §1
[15] = tested on: A-375; assay: Cell cycle arrest in human A375 cells assessed as accumulation at G2/M phase at 1 uM after 24 hrs using propidium iodide staining by flow cytometry; assay type: functional; summary of the method: as §1
[16] = tested on: A-375; assay: Cell cycle arrest in human A375 cells assessed as accumulation at G0/G1 phase at 1 uM after 24 hrs using propidium iodide staining by flow cytometry; assay type: functional; summary of the method: as §1
[17] = tested on: A-375; assay: Cell cycle arrest in human A375 cells assessed as accumulation at sub-G0 phase at 0.5 uM after 24 hrs using propidium iodide staining by flow cytometry; assay type: functional; summary of the method: as §1
[18] = tested on: A-375; assay: Cell cycle arrest in human A375 cells assessed as accumulation at sub-G0 phase at 1 uM after 24 hrs using propidium iodide staining by flow cytometry; assay type: functional; summary of the method: as §1
[19] = tested on: A-375; assay: Cell cycle arrest in human A375 cells assessed as accumulation at sub-G0 phase at 2 uM after 24 hrs using propidium iodide staining by flow cytometry; assay type: functional; summary of the method: as §1

**Q.** Which results are given for `COc1cc2c(cc1O)N=C[C@@H]1CCCN1C2=O`?
**A.** Activity [1]: Dose-dependent effect; Activity [2]: 10.7%; Activity [3]: 67.23%; Activity [4]: 13.54%; Activity [5]: 8.53%; Activity [6]: 77.93%; Activity [7]: 3.73%; Activity [8]: 79.42%; Activity [9]: 79.42%; Activity [10]: 6.45%; Activity [11]: 83.15%; Activity [12]: 14.41%; Activity [13]: 74.22%; Activity [14]: 5.03%; Activity [15]: 6.34%; Activity [16]: 88.63%; Activity [17]: 2.23%; Activity [18]: 14.41%; Activity [19]: 26.75%
